Experimental findings from ChEMBL document CHEMBL1150387, “Development and experimental validation of a docking strategy for the generation of kinase-targeted libraries” (J Med Chem, 2008) are described below.

The target in experiment [1] is Focal adhesion kinase 1 (Homo sapiens) (UniProt Q05397). Description: Inhibition of FAK at 10 uM by HTRF assay relative to control. The gist of the method:
(§1)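 HTRF kinase assay, one panel of kinases. Inhibitor stock 50 µM in 100% DMSO; tested at 10 µM. ATP and substrate at final levels near Km. Final buffer: 50 mM Hepes/NaOH pH 7.4, 40 µM Na3VO4, 0.005% Tween-20, 1 mM DTT, MnCl2 or MgCl2 at kinase-dependent levels. Started by adding ATP/substrate. Reaction run at room temperature, time varied by kinase. Detection mix in 50 mM Hepes pH 7.4, 0.1% BSA, 150 mM KF, incubated ≥1 h at room temperature. Activity expressed as % of uninhibited control; n=2.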
For orientation: In TR-FRET formats the signal depends on donor and acceptor labels being close together.

Experiment [2] can be described thus: Inhibition of IRK at 10 uM by HTRF assay relative to control. The gist of the method:
as §1

Experiment [3] concerns the target 3-phosphoinositide-dependent protein kinase 1 (Homo sapiens) (UniProt O15530). Briefly: Inhibition of PDK1 at 10 uM by HTRF assay relative to control.
The nature of experiment [4]: Inhibition of PKA at 10 uM by HTRF assay relative to control. The gist of the method: as §1
In experiment [5] the target is T1, Mitogen-activated protein kinase 12 (Homo sapiens) (UniProt P53778).
T1 sequence (whole entry): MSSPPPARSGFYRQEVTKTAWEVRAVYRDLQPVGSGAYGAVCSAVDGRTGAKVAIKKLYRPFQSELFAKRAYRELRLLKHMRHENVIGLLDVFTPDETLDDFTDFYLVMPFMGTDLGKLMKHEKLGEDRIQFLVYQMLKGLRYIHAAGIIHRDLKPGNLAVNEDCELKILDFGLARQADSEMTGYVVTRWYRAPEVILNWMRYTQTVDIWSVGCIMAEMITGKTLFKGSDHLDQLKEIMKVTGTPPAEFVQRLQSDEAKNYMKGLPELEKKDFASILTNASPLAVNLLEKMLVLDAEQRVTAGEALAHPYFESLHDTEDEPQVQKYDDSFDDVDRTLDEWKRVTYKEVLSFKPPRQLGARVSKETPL
Briefly: Inhibition of p38-gamma at 10 uM by HTRF assay relative to control. The gist of the method: as §1

Experiment [6] has as its target Mitogen-activated protein kinase 1 (Homo sapiens) (UniProt P28482). Briefly: Inhibition of ERK2 at 10 uM by HTRF assay relative to control. Put shortly: as §1
Experiment [7] addresses Tyrosine-protein kinase ABL1 (Homo sapiens) (UniProt P00519). Description: Inhibition of Abl at 10 uM by HTRF assay relative to control. Put shortly: as §1
The target in experiment [8] is Fibroblast growth factor receptor 1 (Homo sapiens) (UniProt P11362). Briefly: Inhibition of FGFR1 at 10 uM by HTRF assay relative to control. Put shortly:
as §1

The target of experiment [9] is RAC-alpha serine/threonine-protein kinase (Homo sapiens) (UniProt P31749). Description: Inhibition of AKT1/PKBalpha at 10 uM by HTRF assay relative to control. Put shortly: as §1
The target of experiment [10] is Protein-tyrosine kinase 6 (Homo sapiens) (UniProt Q13882). Briefly: Inhibition of Brk at 10 uM by HTRF assay relative to control. Put shortly:
as §1

In experiment [11] the target is Calcium/calmodulin-dependent protein kinase type II subunit alpha (Homo sapiens) (UniProt Q9UQM7). Description: Inhibition of CaMK2alpha at 10 uM by HTRF assay relative to control. Put shortly:
as §1

Experiment [12] in a line: Inhibition of AMPKalpha at 10 uM by HTRF assay relative to control. The gist of the method: as §1
Experiment [13] addresses Mitogen-activated protein kinase 9 (Homo sapiens) (UniProt P45984). Description: Inhibition of JNK2 at 10 uM by HTRF assay relative to control. The gist of the method:
as §1

Experiment [14] addresses T2, Tyrosine-protein kinase ZAP-70 (Homo sapiens) (UniProt P43403).
T2 sequence (whole entry): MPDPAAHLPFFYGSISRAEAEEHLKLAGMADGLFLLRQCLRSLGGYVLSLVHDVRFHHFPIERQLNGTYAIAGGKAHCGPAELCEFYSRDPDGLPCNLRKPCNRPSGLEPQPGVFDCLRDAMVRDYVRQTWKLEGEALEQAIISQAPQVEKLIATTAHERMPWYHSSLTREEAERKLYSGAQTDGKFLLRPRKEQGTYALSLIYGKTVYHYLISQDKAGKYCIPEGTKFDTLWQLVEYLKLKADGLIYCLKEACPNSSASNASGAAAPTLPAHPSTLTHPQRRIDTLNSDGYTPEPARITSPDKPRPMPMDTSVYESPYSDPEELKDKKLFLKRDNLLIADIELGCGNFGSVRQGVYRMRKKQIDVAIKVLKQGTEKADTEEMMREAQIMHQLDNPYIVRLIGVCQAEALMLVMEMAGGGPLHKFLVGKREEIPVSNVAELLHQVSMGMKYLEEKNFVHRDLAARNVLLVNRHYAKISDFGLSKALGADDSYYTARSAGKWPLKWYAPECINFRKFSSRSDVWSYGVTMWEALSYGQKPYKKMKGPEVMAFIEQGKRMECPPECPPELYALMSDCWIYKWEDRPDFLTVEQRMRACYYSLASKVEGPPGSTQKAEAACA
Briefly: Inhibition of ZAP70 at 10 uM by HTRF assay relative to control. Put shortly: as §1

Experiment [15] concerns the target Platelet-derived growth factor receptor beta (Homo sapiens) (UniProt P09619). Briefly: Inhibition of PDGFRbeta at 10 uM by HTRF assay relative to control. The gist of the method:
as §1

The target of experiment [16] is Insulin-like growth factor 1 receptor (Homo sapiens) (UniProt P08069). Briefly: Inhibition of IGF1R at 10 uM by HTRF assay relative to control. The gist of the method: as §1
The target in experiment [17] is MAP kinase-activated protein kinase 2 (Homo sapiens) (UniProt P49137). Description: Inhibition of MAPKAPK2 at 10 uM by HTRF assay relative to control. The gist of the method:
as §1

Experiment [18] deals with Ribosomal protein S6 kinase alpha-3 (Homo sapiens) (UniProt P51812). Description: Inhibition of RSK2 at 10 uM by HTRF assay relative to control. Put shortly:
as §1

RAC-alpha serine/threonine-protein kinase (Homo sapiens), sequence (P31749 whole entry): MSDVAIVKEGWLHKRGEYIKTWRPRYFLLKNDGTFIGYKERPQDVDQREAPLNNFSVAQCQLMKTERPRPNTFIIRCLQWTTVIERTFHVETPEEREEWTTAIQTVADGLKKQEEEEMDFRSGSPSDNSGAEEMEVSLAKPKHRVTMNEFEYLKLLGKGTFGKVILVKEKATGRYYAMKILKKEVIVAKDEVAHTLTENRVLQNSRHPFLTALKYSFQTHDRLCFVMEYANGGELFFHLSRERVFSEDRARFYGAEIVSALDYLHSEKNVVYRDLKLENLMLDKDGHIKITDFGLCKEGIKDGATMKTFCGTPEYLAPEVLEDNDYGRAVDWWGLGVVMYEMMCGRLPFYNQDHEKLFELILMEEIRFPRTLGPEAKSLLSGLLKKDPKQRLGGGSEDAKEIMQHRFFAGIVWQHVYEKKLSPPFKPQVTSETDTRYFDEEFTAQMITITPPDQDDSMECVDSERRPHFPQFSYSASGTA
Fibroblast growth factor receptor 1 (Homo sapiens), sequence (P11362 22-822 limits assumed): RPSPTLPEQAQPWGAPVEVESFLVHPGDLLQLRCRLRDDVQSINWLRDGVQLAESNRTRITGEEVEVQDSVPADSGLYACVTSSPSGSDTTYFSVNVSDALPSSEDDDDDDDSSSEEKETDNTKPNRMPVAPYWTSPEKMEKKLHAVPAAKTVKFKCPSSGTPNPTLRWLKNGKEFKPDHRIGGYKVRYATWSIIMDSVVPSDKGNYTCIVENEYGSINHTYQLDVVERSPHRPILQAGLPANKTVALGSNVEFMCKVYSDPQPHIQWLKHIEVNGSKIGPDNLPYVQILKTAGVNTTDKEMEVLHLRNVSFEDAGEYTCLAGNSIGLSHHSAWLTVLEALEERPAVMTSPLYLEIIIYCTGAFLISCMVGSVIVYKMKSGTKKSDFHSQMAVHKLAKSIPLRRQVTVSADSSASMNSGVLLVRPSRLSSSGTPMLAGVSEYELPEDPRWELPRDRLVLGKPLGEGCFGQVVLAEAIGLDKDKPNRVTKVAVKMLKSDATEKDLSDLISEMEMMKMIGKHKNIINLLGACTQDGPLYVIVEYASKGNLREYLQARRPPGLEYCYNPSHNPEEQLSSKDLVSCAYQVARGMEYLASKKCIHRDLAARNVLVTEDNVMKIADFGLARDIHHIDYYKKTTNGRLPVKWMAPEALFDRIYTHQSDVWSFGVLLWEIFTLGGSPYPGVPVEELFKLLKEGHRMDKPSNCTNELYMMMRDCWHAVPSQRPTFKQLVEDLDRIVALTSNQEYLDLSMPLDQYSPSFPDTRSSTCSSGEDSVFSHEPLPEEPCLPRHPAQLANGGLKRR
Insulin-like growth factor 1 receptor (Homo sapiens), sequence (P08069 31-736 limits assumed): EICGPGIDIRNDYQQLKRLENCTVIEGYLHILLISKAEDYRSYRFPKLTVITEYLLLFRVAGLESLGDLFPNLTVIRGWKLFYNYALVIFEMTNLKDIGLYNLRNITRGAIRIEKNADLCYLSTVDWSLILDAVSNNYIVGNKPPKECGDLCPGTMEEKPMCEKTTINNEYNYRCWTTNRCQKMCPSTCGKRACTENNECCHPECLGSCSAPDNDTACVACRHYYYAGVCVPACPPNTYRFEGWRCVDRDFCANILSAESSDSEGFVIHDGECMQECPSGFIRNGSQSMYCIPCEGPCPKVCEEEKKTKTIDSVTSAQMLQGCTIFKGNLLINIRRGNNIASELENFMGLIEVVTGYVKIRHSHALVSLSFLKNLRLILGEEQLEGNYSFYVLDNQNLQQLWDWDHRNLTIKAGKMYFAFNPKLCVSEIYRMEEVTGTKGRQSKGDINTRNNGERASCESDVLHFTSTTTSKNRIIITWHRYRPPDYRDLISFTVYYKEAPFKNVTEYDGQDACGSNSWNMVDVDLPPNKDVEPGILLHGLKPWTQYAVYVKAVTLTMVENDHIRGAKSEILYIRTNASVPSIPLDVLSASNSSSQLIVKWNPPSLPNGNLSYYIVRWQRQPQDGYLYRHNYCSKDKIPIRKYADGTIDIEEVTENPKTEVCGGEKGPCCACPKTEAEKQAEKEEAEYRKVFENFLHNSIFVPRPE
Insulin-like growth factor 1 receptor (Homo sapiens), sequence (P08069 741-1367 limits assumed): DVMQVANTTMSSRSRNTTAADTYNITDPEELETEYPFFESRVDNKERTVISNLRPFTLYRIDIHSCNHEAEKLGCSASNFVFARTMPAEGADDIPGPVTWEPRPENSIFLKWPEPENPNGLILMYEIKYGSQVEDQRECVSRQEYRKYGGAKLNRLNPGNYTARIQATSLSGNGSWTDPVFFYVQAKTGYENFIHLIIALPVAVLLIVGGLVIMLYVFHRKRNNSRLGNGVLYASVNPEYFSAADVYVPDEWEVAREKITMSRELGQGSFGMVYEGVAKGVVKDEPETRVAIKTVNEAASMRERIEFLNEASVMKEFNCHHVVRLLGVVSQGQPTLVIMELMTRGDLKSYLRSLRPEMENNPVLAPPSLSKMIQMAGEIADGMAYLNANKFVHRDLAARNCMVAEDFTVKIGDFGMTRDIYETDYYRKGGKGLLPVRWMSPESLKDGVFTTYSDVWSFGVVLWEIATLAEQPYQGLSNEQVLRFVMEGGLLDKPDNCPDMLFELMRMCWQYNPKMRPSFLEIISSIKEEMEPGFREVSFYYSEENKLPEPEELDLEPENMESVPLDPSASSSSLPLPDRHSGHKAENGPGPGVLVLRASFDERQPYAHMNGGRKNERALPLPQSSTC
Mitogen-activated protein kinase 1 (Homo sapiens), sequence (P28482 whole entry): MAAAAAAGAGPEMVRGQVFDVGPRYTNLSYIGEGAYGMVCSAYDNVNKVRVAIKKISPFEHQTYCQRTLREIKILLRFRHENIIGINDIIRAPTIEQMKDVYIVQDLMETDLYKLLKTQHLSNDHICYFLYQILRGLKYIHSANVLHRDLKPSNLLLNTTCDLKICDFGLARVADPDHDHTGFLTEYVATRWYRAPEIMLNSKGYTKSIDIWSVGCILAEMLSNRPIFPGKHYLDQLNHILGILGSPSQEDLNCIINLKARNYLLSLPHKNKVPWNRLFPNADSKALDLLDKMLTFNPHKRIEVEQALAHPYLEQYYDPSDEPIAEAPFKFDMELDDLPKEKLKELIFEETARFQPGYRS
Protein-tyrosine kinase 6 (Homo sapiens), sequence (Q13882 whole entry, looked up): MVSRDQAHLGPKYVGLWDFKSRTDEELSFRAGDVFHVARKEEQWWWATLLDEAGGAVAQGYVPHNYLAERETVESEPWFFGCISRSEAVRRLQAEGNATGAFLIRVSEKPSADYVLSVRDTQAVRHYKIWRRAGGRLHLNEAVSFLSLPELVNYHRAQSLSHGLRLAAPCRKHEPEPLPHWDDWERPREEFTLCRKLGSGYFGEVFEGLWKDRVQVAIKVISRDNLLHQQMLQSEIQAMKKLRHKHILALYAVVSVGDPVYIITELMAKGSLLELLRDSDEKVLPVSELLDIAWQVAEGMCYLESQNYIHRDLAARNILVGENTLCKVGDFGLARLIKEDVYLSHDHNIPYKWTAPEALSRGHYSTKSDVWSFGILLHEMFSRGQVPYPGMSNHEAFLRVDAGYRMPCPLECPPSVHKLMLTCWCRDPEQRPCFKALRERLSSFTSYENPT
Calcium/calmodulin-dependent protein kinase type II subunit alpha (Homo sapiens), sequence (Q9UQM7 whole entry): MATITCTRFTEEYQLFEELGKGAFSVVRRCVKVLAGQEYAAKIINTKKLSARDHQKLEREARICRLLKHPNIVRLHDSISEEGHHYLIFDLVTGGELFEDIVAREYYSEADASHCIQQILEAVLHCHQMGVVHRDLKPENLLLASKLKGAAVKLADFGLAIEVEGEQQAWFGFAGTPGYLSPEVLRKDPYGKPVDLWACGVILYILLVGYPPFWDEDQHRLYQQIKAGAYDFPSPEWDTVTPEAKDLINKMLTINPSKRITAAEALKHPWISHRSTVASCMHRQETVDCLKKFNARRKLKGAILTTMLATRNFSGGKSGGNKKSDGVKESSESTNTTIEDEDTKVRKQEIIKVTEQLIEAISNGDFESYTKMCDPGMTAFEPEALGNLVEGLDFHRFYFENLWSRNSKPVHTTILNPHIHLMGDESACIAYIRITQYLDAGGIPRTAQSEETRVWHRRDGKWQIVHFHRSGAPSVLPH
3-phosphoinositide-dependent protein kinase 1 (Homo sapiens), sequence (O15530 whole entry, looked up): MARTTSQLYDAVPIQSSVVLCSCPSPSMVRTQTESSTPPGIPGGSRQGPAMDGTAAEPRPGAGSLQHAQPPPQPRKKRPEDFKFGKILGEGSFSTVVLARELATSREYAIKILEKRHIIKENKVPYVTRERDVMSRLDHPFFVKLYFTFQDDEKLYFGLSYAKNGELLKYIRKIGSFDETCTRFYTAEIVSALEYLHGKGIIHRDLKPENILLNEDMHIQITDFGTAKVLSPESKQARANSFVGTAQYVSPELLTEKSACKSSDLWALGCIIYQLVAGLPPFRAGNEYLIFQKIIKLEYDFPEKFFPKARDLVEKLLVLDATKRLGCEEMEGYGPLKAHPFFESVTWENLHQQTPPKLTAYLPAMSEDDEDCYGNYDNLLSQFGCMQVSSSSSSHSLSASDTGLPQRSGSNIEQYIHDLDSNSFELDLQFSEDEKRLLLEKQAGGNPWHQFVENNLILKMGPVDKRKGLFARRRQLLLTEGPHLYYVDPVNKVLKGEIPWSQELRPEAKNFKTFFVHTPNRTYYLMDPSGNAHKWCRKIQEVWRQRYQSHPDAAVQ
Mitogen-activated protein kinase 9 (Homo sapiens), sequence (P45984 whole entry, looked up): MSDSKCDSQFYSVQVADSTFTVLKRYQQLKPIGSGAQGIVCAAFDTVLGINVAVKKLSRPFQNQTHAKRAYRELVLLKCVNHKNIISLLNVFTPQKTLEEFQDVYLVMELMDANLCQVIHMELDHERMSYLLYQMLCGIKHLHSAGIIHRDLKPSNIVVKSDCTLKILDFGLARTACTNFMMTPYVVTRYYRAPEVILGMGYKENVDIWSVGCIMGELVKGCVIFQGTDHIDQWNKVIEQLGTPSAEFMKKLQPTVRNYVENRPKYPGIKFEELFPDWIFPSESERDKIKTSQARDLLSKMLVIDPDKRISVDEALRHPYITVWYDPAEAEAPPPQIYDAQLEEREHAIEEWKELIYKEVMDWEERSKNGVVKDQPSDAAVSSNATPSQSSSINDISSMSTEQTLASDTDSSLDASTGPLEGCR

The term inhibition denotes the percentage by which the read-out fell short of the control. For `CN(C)CC(C)(C)CNC(=O)[C@@H]1CCCN1c1nccc(Nc2ccccc2)n1`, the inhibition in experiment [1] turned out to be 4%; in [2] it was 0%; in [3] it was 10%; in experiment [4], 0%; in experiment [5], 2%; in experiment [6], 0%. In addition, the inhibition in experiment [7] amounted to 0%; in [8], 4%; in experiment [9], 0%; in [10], 4%; in [11], 0%; in experiment [12] it was 10%. The inhibition in [13] came out at 2%; in experiment [14], 1%; in experiment [15], 5%; in experiment [16], 0%; in [17] it was 4%; in experiment [18] it was 0%.
As for `O=C(NCc1cccnc1)c1cccc(-c2ccc(Nc3ccc4ncsc4c3)nn2)c1`, the inhibition in experiment [1] worked out at 67%; in experiment [2], 73%; in experiment [3], 4%; in experiment [4] it was 16%; in [5], 5%; in [6], 40%. Further, the inhibition in [7] came to 23%; in experiment [8] it was 49%; in experiment [9], 5%; in experiment [10] it was 48%; in experiment [11], 0%; in experiment [12], 54%. Further, the inhibition was 51% in experiment [13]; 11% in [14]; 85% in [15]; 32% in experiment [16]; 6% in experiment [17]; 62% in experiment [18].
Regarding `COc1ccc(NC(=O)Cc2ccc(Nc3cc(N(C)c4cccc(C)c4)ncn3)cc2)cn1`, the inhibition in [1] was found to be 5%; in [2], 0%; in experiment [3] it was 1%; in experiment [4], 0%; in experiment [5], 1%; in [6], 4%. The inhibition in experiment [7] turned out to be 13%; in experiment [8], 16%; in experiment [9] it was 0%; in experiment [10] it was 4%; in experiment [11], 0%; in [12], 2%. Also, the inhibition amounted to 2% in experiment [13]; 2% in experiment [14]; 22% in experiment [15]; 6% in experiment [16]; 0% in experiment [17]; 0% in experiment [18].
With `Nc1nc(N2CCOCC2)cc(N2CCC(C(=O)NCCc3ccc(O)cc3)CC2)n1`, the inhibition in experiment [1] was 3%; in experiment [2], 0%; in experiment [3], 0%; in experiment [4], 0%; in experiment [5], 0%; in [6], 11%. The inhibition is 6% in [7]; 15% in experiment [8]; 2% in experiment [9]; 0% in experiment [10]; 0% in experiment [11]; 12% in experiment [12]. Moreover, the inhibition in [13] was determined as 3%; in experiment [14], 2%; in experiment [15], 0%; in experiment [16] it was 0%; in [17] it was 0%; in [18], 0%.
As for `O=C(NC1Cc2ccccc2C1)c1cccc(Nc2ccnc(N3CCN(c4ccccc4)CC3)n2)c1`, the inhibition in experiment [1] was determined as 0%; in [2], 0%; in experiment [3] it was 0%; in [4], 0%; in experiment [5] it was 2%; in experiment [6] it was 0%. The inhibition in experiment [7] worked out at 11%; in [8], 2%; in [9], 2%; in experiment [10], 0%; in experiment [11], 0%; in [12], 9%. Moreover, the inhibition amounted to 3% in experiment [13]; 6% in experiment [14]; 8% in experiment [15]; 0% in [16]; 4% in experiment [17]; 0% in [18].
As for `Clc1ccc2sc(CN3CCN(c4ncnc5c4CN(Cc4ccccc4)CC5)CC3)cc2c1`, the inhibition was determined as 1% in experiment [1]; 7% in [2]; 3% in experiment [3]; 0% in experiment [4]; 2% in experiment [5]; 0% in experiment [6]. The inhibition in experiment [7] is 1%; in [8], 6%; in experiment [9], 2%; in experiment [10] it was 2%; in experiment [11], 0%; in [12], 16%. In addition, the inhibition came out at 5% in experiment [13]; 5% in [14]; 5% in experiment [15]; 0% in experiment [16]; 1% in [17]; 5% in [18].
`Cc1cccc(N(C)c2cc(Nc3cccc(C(=O)N(CC(C)C)CC(C)C)c3)ncn2)c1`: the inhibition is 1% in experiment [1]; 0% in [2]; 0% in [3]; 2% in experiment [4]; 2% in [5]; 6% in experiment [6]. Also, the inhibition is 10% in experiment [7]; 0% in experiment [8]; 0% in experiment [9]; 7% in [10]; 0% in experiment [11]; 0% in experiment [12]. The inhibition in [13] amounted to 3%; in experiment [14] it was 0%; in [15], 9%; in [16] it was 0%; in [17] it was 0%; in experiment [18] it was 0%.
With `Cc1cccc(N(C)c2cc(N3CCN(CC(=O)Nc4nc(-c5ccccc5)cs4)CC3)ncn2)c1`, the inhibition was determined as 5% in experiment [1]; 0% in experiment [2]; 5% in experiment [3]; 0% in experiment [4]; 3% in experiment [5]; 0% in experiment [6]. For the same compound, the inhibition turned out to be 6% in [7]; 0% in experiment [8]; 0% in [9]; 22% in [10]; 0% in experiment [11]; 14% in experiment [12]. For the same compound, the inhibition in [13] came to 0%; in experiment [14], 2%; in experiment [15], 7%; in experiment [16] it was 6%; in experiment [17], 3%; in [18], 0%.
For `Cc1cccc(Oc2ccnc(N3CCN(C(=O)c4c(C)noc4C)CC3)n2)c1`, the inhibition in experiment [1] amounted to 0%; in experiment [2], 0%; in experiment [3] it was 0%; in [4], 2%; in experiment [5], 7%; in experiment [6], 0%. The inhibition in [7] was 0%; in [8], 5%; in experiment [9], 1%; in [10], 2%; in [11] it was 0%; in experiment [12], 6%. Moreover, the inhibition in [13] stood at 6%; in experiment [14], 4%; in experiment [15] it was 5%; in [16] it was 0%; in experiment [17], 0%; in experiment [18], 0%.
With `O=C(COc1ccccc1)N1CCN(c2nccc(Nc3ccc4ncsc4c3)n2)CC1`, the inhibition is 15% in experiment [1]; 0% in experiment [2]; 0% in [3]; 2% in experiment [4]; 5% in experiment [5]; 0% in [6]. The inhibition in experiment [7] amounted to 8%; in experiment [8] it was 16%; in experiment [9], 1%; in experiment [10] it was 54%; in experiment [11] it was 0%; in experiment [12], 49%. The inhibition in experiment [13] turned out to be 44%; in [14] it was 0%; in experiment [15], 30%; in experiment [16], 0%; in experiment [17] it was 0%; in [18], 0%.
